Assay outcomes: PubChem, several laboratories
In the library only some 5% were active in any assay of this set; here they are far more common.
UPR CHOP act: apoptotic UPR (CHOP) activation; CHO-CHOP luciferase reporter, luminescence; percent of tunicamycin response over DMSO baseline; AID 449763; 330,000 compounds, 0.34% hits; activation, % at 10 µM;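 active = at 10 µM dose, activation of 40% or more, normalized to positive control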;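 also: 100% = tunicamycin at 10 µg/mL and 0% = DMSO alone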
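Evaluation: % reporter activation, DMSO baseline versus tunicamycin full activation; System: CHO-CHOP luciferase reporter cell line; Input: 500 cells/well; Incubation: 6 h compound treatment, 37 °C; Measured by: Steady-Glo luciferase luminescence; Dosing: one dose, 10 µM in 0.5% DMSO; Buffer or medium: F12 medium, 10% FBS; Benchmarks: positive tunicamycin 10 µg/mL, negative DMSO alone.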
T cruzi repl: T. cruzi replication inhibition. T. cruzi beta-gal in NIH3T3, luminescence, 90 h. inhibition, % (concentration not given with the values). 300,000 compounds, 1.4% hits. AID 1885;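 active = mean inhibition across valid replicates above about 55%, limit read from the data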;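 also: signal also drops with host cell toxicity which is not excluded here; 0% = plate median of DMSO wells and 100% = zero luminescence signal; higher percent means less beta-gal luminescence so fewer parasites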
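System: NIH/3T3 fibroblasts plus reporter T. cruzi. Medium: DMEM plus 2% FBS. Probe or stimulus: 5000 reporter trypomastigotes per well. Compound: single 50 nL compound addition per well in DMSO. Incubation: co-culture of at least 90 h after 3 h attachment. Detection: GalScreen β-gal luminescence, detergent lysis, 60 min. Evaluation: parasite load inhibition, %.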
Beta apoptosis: blocks beta cell apoptosis. INS-1E cytokine-induced death, ATP luminescence, 48 h; percent of positive-control rescue, neutral wells zero. protection from apoptosis, % (test concentration not listed). 300,000 compounds, 0.8% hits. AID 435005;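 active = Every replicate reaches about 75%, or at least half do and their mean reaches it too, limit read from the data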;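 also: 0% = cytokine-treated negative control wells and 100% = positive control rescue; higher means more ATP so stronger rescue from cytokine killing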
Mdm2 MdmX PPI: disrupts the human Mdm2-MdmX interaction | inhibition, % at 8 µM | 330,000 compounds, 3% hits | O15151+Q00987 | SaOS-2 split-luciferase Mdm2/MdmX complementation, luminescence;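 active = inhibition of at least 50% at 8 µM in the primary screen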
UPR XBP1 act: adaptive UPR (XBP1) activation; CHO-XBP1 luciferase reporter, IRE1-XBP1 UPR activation, luminescence; percent of tunicamycin response, DMSO as zero; activation, % at 20 µM; 330,000 compounds, 0.33% hits; AID 463104;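 active = versus positive control, 20 µM dose yields 30% or more activation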;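 also: 100% = tunicamycin at 10 µg/mL and 0% = DMSO only wells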
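Signal: luciferase luminescence; Assay system: CHO-XBP1 luciferase reporter cells; Amount: one thousand reporter cells per well; Dosing: 20 µM single concentration, DMSO 1%; Benchmarks: high control tunicamycin 10 µg/mL final, low control DMSO vehicle only; Schedule: 6 h compound exposure at 37 °C, 5% CO2; Evaluation: percent activation relative to tunicamycin reference.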
CSC inhib: cancer stem cell inhibition. 300,000 compounds, 1.1% hits. cancer stem cell-like cells viability, luminescence. inhibition, % at 7.5 µM; in the data active = inhibition above about 75%; tested in HMLE shEcad cells
Mdm2-MdmX conf: confirmation of human Mdm2/MdmX interaction inhibitors; shares compounds with Mdm2 MdmX PPI; inhibition, % at 8 µM; 10,000 compounds, 55% hits; Mdm2-MdmX binding, luminescent assay; in the data active = inhibition above about 40%
Full FLuc ctr: counter-screen for Mdm2/MdmX inhibitors: full-length luciferase. inhibition, % at 8 µM. 6,200 compounds, 77% hits. shares compounds with Mdm2 MdmX PPI. SaOS-2 full-length luciferase counterscreen, luminescence;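 active = mean inhibition at 8 µM reaching about 37%, which flags the compound as non-specific, limit read from the data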;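 also: p53-null SaOS-2 cells with luciferase driven by a doxycycline-inducible promoter; compound on cells about two nights before reading with doxycycline added after day one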
* = called active by the depositor; . = not tested or not shown; + = active, no number; ! = a repeat was not active.

SMILES	UPR CHOP act	T cruzi repl	Beta apoptosis	Mdm2 MdmX PPI	UPR XBP1 act	CSC inhib	Mdm2-MdmX conf	Full FLuc ctr
COc1cccc(N2CCN(c3nc(-c4ccccc4C)cc(=O)[nH]3)CC2)c1	-1.3	-51.3	.	95.5*	-3.0	.	75.8*	81.2*
COc1cccc(/C=N/NC(=O)CN2CC(c3ccccc3)CC2=O)c1O (stereo not drawn)	2.7	2.9	76.6*	52.2*	2.4	58.4	30.2	.
COc1ccc(NC(=O)C2CCN(c3cc(-c4ccccc4)nc4ncnn34)CC2)cc1OC	-0.6	.	.	53.7*	-0.7	19.1	35.8	60.0*
Cc1ccc(C(=O)O/N=C/c2c(N3CCOCC3)n(C)c3ccccc23)cc1	17.8	56.1*	98.8*	51.4*	9.1	-7.1	40.5*	7.2
COc1ccc(C(=O)N(C)CCCC2CCCC2)cc1OC1CCN(C(C)C)CC1	1.9	21.7	12.7	55.0*	-6.1	10.2	35.5	72.3*
COc1ccccc1NC(=S)N(Cc1ccco1)Cc1cc2cc(C)c(C)cc2[nH]c1=O	1.6	-1.8	8.8	59.4*	-0.8	-10.6	54.0*	56.5*
CCOc1ccc(N/C(SCc2cccc([N+](=O)[O-])c2)=C(/C#N)C(N)=O)cc1	-0.2	24.4	-16.0	-1.3	1.1	-1.4	.	.
Cc1csc(SCC(=O)Nc2ncc(Cl)c(C)c2Cl)n1	-1.4	0.5	-5.1	7.9	1.6	-38.3	.	.
Cc1[nH]n(-c2ccccc2)c(=O)c1C=Nc1cnc2ccccc2c1	-1.8	-8.2	0.0	6.6	3.6	-6.5	.	.
CC(C)(C)c1cc(NCCCn2ccnc2)n2ncc(-c3ccc(Cl)cc3)c2n1	15.9	57.6*	8.6	73.9*	13.9	112.2*	42.5*	34.9
COc1ccccc1OCCCCN1CCN(C(c2ccccc2)c2ccccc2)CC1	-0.7	37.1	2.8	40.5	-0.2	17.8	.	.
COc1ccc(C(=O)NC(=S)NNC(=O)c2ccc3ccccc3n2)cc1	0.7	50.6	-17.8	55.7*	-0.9	1.1	33.0	52.1*
C=CC[C@@H](CC(=O)N[C@H](CO)Cc1ccccc1)C(=O)N[C@H](COC(=O)[C@@H](CC=C)Cc1ccc(F)cc1)Cc1c[nH]c2ccccc12	23.5	.	30.4	81.1*	-1.6	-2.4	49.4*	37.0*
CN1C(=O)/C(=C/c2cc(N=Nc3ccccc3)ccc2O)SC1=S	-1.0	-3.7	4.3	91.9*	-1.4	+	47.4*	52.7*
Cc1cccc(NC(=O)CSc2nc3ccccc3nc2N2CCCCC2)c1	0.7	18.6	4.3	96.2*	-3.4	42.6	43.9*	101.9*
O=C(Nc1cccc(/C=C/c2ccccn2)c1)c1ccc(-n2cncn2)c([N+](=O)[O-])c1	3.7	38.2	.	62.0*	1.0	28.3	37.9	.
COC(=O)[C@@]12CCCN1[C@H](c1ccc(-c3cccc(Cl)c3)c(OC)c1)[C@H]1C(=O)N(C)C(=O)[C@H]12	1.0	-1.5	3.0	25.9	1.9	-2.2	.	.
Cc1cccc(NC(=O)c2cc3c([nH]c4ccccc43)c(C)n2)c1C	5.3	1.7	-2.6	65.8*	6.2	-10.6	3.4	.
Cc1ccc(-n2c(C)c([N+](=O)[O-])c3ccc(O)c(CN(C)C)c32)cc1	-0.4	0.4	-6.5	85.1*	-2.7	-26.6	80.0*	54.3*
COC(=O)c1cc(OC)c(OC)cc1NC(=O)c1csc(C)c1	1.0	23.5	6.5	2.9	0.3	19.8	.	.
CN1CC2=Cc3ccccc3OC23Oc2ccccc2C=C3C1	1.0	12.4	.	58.7*	0.0	53.7	25.2	.
COC(=O)COc1ccc(NC(=O)Cn2nc(-c3ccccc3)c3ccccc3c2=O)cc1	2.4	0.5	-1.7	81.5*	13.1	2.8	48.9*	89.3*
COc1ccccc1Cn1c(=O)c2ccccc2n2c(SCc3csc(C)n3)nnc12	-1.3	35.5	10.6	14.8	1.9	-6.3	.	.
CCCc1cc(=O)[nH]c(SCC(=O)c2c(N)n(C3CC3)c(=O)[nH]c2=O)n1	-0.1	.	0.6	96.3*	1.0	.	13.6	.
CCc1cc(C(=O)N2CCc3c([nH]c4ccccc34)C2c2ccc(OC)cc2F)no1 (stereo not drawn)	1.6	5.5	12.0	83.3*	-2.3	-24.7	85.0*	34.5
SMILES	UPR CHOP act	T cruzi repl	Beta apoptosis	Mdm2 MdmX PPI	UPR XBP1 act	CSC inhib	Mdm2-MdmX conf	Full FLuc ctr
COc1ccc(C(=O)C(Sc2nnc(C)c(=O)[nH]2)c2ccc(OC)cc2)cc1 (stereo not drawn)	-0.1	-6.3	-3.0	-2.9	-1.5	-5.8	.	.
CCN1C(=O)[C@@H]2[C@@H](c3ccc(-c4ccc(Cl)c(Cl)c4)c(OC)c3)N3CCCC[C@@]3(C(=O)OC)[C@@H]2C1=O	1.5	1.9	14.0	52.9*	0.6	16.3	17.1	.
O=C(Nc1ccccc1F)c1coc(=O)c(Br)c1	2.8	-13.1	-4.6	-12.8	14.1	4.9	.	.
CCOc1ncccc1C(=O)OCc1cc(=O)oc2c(C)c(C)ccc12	.	-21.9	.	.	.	.	.	.
Cc1cccc(N2C(=O)c3cccc4c(N(C)CCO)ccc(c34)C2=O)c1	-0.6	17.4	5.1	7.2	0.3	-18.6	.	.
CC1(NC(=O)CC(c2ccccc2)(c2ccccc2)c2ccccc2)CCN(CCCc2ccccc2)C1=O (stereo not drawn)	8.9	.	31.4	76.3*	4.5	100.0*	23.1	.
CC(C)Cn1c(N)c(C(=O)CSc2n[nH]c(N)n2)c(=O)n(C)c1=O	1.5	.	-1.0	6.7	3.0	.	.	.
Cn1c(Cc2ccccc2)nnc1SCC(=O)Nc1ccc(N2CCOCC2)cc1	-0.3	-2.5	4.1	-14.6	1.8	-7.7	.	.
Cc1ccc(C(=O)c2cc([N+](=O)[O-])ccc2N2CCOCC2)c(C)c1	-0.1	29.2	23.6	67.0*	8.8	56.7	57.8*	97.1*
C=CCn1c(C)c(/C=C/c2cc[n+](C)cc2)c2ccccc21	1.9	74.5*	97.4*	64.2*	-3.0	14.9	40.7*	69.4*
Cc1cc(C)n(-c2nc3ccccc3nc2N2CCC(C)CC2)n1	0.0	-2.1	-1.7	-3.1	-0.3	7.6	.	.
CCOc1cc(N2CCOCC2)c(OCC)cc1NC(=O)c1[nH]c(C)c(C(C)=O)c1C	-0.5	.	2.1	56.5*	2.7	.	38.1	86.3*
O=C(NCCOc1ccc2ccccc2c1)c1cncc(Br)c1	-1.7	-7.3	-1.6	38.9	-1.1	28.7	.	.
O=C(Nc1nc2ccccc2[nH]1)c1cccc([N+](=O)[O-])c1	5.5	-30.4	13.5	-53.2	4.8	-2.3	.	.
CCN(CC)S(=O)(=O)c1ccc(N=Nc2cc(C)cc(Br)c2O)cc1	3.4	-10.2	3.6	23.5	0.9	-3.9	.	.
O=C(NCC(c1cccnc1)N1CCN(c2ccccc2)CC1)OCc1ccccc1 (stereo not drawn)	-2.3	54.2	3.0	17.3	-0.4	9.8	.	.
